Values after ≈ are worked out from the molar mass of the structure shown.
Experiments:
[1] = Inhibition of Mycobacterium tuberculosis KARI using 2-acetolactate as substrate preincubated for 30 mins in presence of Mg2+ and NADPH followed by substrate addition by Morrison's equation analysis
How it was run: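 0.27 μM MtKARI preincubated 30 min at 25 °C with inhibitor, 50 μM NADPH and 50 mM Mg²⁺ in 0.1 M Tris-HCl pH 8. Reaction started with 200 μM 2-acetolactate, and A340 decrease followed for 5 min. Compounds above 80% inhibition at 100 μM were retested at 1 nM−100 μM. Ki from Morrison equation fit.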

[2] = system: Mycobacterium tuberculosis; assay: Antimycobacterial activity against Mycobacterium tuberculosis H37Rv assessed as reduction in bacterial growth incubated for 5 days by resazurin dye based assay; assay type: functional; details: 120 h, time 5 day
How it was run: (§1)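 REMA in defined minimal medium (KH2PO4, Na2HPO4, L-asparagine, ferric ammonium citrate, MgSO4, CaCl2, ZnSO4, 0.1% glycerol) at 37 °C. Compounds 2-fold serially diluted from 30 μM. Fluorescence (ex 530/em 590 nm) read 24 h after resazurin.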

[3] = Selectivity ratio of MIC for antimycobacterial activity against Mycobacterium tuberculosis H37Ra in presence of BCAA to MIC for antimycobacterial activity against Mycobacterium tuberculosis H37Ra in absence of BCAA; assay type: functional
[4] = system: Mycobacterium tuberculosis; assay: Antimycobacterial activity against Mycobacterium tuberculosis H37Ra assessed as reduction in bacterial growth incubated for 5 days by resazurin dye based assay; assay type: functional; details: 120 h, time 5 day; how it was run: as §1
[5] = Selectivity index, ratio of MIC for antimycobacterial activity against Mycobacterium tuberculosis H37Rv in presence of BCAA to MIC for antimycobacterial activity against Mycobacterium tuberculosis H37Rv in absence of BCAA; assay type: functional
[6] = system: Mycobacterium tuberculosis; assay: Antimycobacterial activity against Mycobacterium tuberculosis H37Ra assessed as reduction in bacterial growth incubated for 5 days in presence of BCAA by resazurin dye based assay; assay type: functional; details: 120 h, time 5 day
How it was run: (§2)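 REMA as for the unsupplemented assay, but with medium supplemented with 1 mM each of leucine, isoleucine and valine. Defined minimal medium at 37 °C. Log-phase inoculum at final OD 0.001 (H37Ra) or 0.003 (H37Rv). 2-fold dilutions from 30 μM. Resazurin fluorescence (530/590 nm) read after 24 h.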

[7] = system: Mycobacterium tuberculosis; assay: Antimycobacterial activity against Mycobacterium tuberculosis H37Rv assessed as reduction in bacterial growth incubated for 5 days in presence of BCAA by resazurin dye based assay; assay type: functional; details: 120 h, time 5 day; how it was run: as §2
[8] = system: Mycobacterium tuberculosis; assay: Potency index, ratio of IC50 for IpOHA to IC50 for test compound for inhibition of Mycobacterium tuberculosis KARI using 2-acetolactate as substrate
[9] = Inhibition of Slackia exigua KARI
[10] = Inhibition of Escherichia coli KARI using acetolactate as substrate assessed as slow and tight binding by measuring initial inhibition constant in presence of NADPH by spectrophotometric analysis
[11] = Inhibition of Mycobacterium tuberculosis KARI expressed in Escherichia coli BL21 using 2-acetolactate as substrate in presence of NADPH by spectrophotometric analysis
[12] = Inhibition of Escherichia coli KARI using acetolactate as substrate assessed as slow and tight binding by measuring steady-state inhibition constant in presence of NADPH by spectrophotometric analysis
RAW264.7 = assay: Cytotoxicity against mouse RAW264.7 cells up to 100 uM incubated for 24 to 48 hrs by MTT assay; assay type: cell-based; details: time 24-48 hrs
How it was run: (§3)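 Cells grown to 80% confluency, RAW 264.7 and HEK293 in DMEM, SW620 in RPMI, each with 10% FBS and 1 mM nonessential amino acids. Seeded at 2×10⁵ (RAW 264.7), 5×10³ (HEK293) or 2×10³ (SW620) per well and held 24−48 h at 37 °C, 5% CO2. Twofold dilutions added at 1% DMSO final, then overnight incubation. MTT 3 h, DMSO solubilisation, A570.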

SW-620 = assay: Cytotoxicity against human SW-620 cells up to 50 uM incubated for 24 to 48 hrs by MTT assay; assay type: cell-based; details: time 24-48 hrs; how it was run: as §3
HEK293 = assay: Cytotoxicity against human HEK293 cells up to 50 uM incubated for 24 to 48 hrs by MTT assay; assay type: cell-based; details: time 24-48 hrs; how it was run: as §3
[13] = Selectivity ratio of IC50 for Mycobacterium tuberculosis KARI to IC50 for Slackia exigua KARI

Question: With `CCOC(=O)C(=O)N(O)C1CCCC1` as the molecule, how does the Ki [1] read?
Answer: Its Ki is 32.2 nM.

Question: Which Ki [1] does the source give for `CCOC(=O)C(=O)N(CC)CC` here?
Answer: The Ki was over 20000 nM.

Question: Which Ki [1] does the source give for `O=C(O)C(=O)NCc1ccccc1` here?
Answer: The Ki was over 20000 nM.

Question: With `CCOC(=O)C(=O)N(O)C1CCNCC1` as the molecule, how does the Ki [1] read?
Answer: Its Ki is 3080 nM.

Question: For `O=C(O)C(=O)N(C1CCCCC1)C1CCCCC1`, which Ki [1] is on record?
Answer: Its Ki is over 20000 nM.

Question: For `O=C(O)CC(=O)N(O)C1CCCC1`, which Ki [1] is on record?
Answer: The Ki was over 20000 nM.

Question: For `COC(=O)CC(=O)N(O)C1CCCC1`, which Ki [1] is on record?
Answer: Its Ki is over 20000 nM.

Question: Which Ki [1] does the source give for `CC(C)CC(C)N(O)C(=O)C(=O)O` (stereo not drawn) here?
Answer: The Ki was 660 nM.

Question: For `CCCCCCCCOC(=O)C(=O)N(O)C1CCCC1`, which MIC90 [2] is on record?
Answer: Its MIC90 is 2.32 µM (≈ 0.662 µg/mL).

Question: And the Selectivity ratio [3]?
Answer: The Selectivity ratio was 3.

Question: And the MIC90 [4]?
Answer: The MIC90 was 6.34 µM (≈ 1.81 µg/mL).

Question: What about the Selectivity ratio [5] of the same molecule?
Answer: The Selectivity ratio was 6.

Question: And the MIC90 [6]?
Answer: Its MIC90 is 24.9 µM.

Question: And the MIC90 [7]?
Answer: Its MIC90 is 18.9 µM.

Question: Which MIC90 [2] does the source give for `O=C(O)C(=O)N(O)C1CCCC1` here?
Answer: The MIC90 was 219 µM (≈ 37.9 µg/mL).

Question: And the Ratio IC50 [8]?
Answer: Its Ratio IC50 is 5.

Question: What about the Ki [9] of the same molecule?
Answer: Its Ki is 8.5 nM.

Question: And the Ki [1]?
Answer: Its Ki is 19.7 nM.

Question: Which Ki [1] does the source give for `CCOC(=O)C(=O)N(O)C1CCCCC1` here?
Answer: The Ki was 1020 nM.

Question: With `CCCCCCOC(=O)C(=O)N(O)C1CCCC1` as the molecule, how does the MIC90 [4] read?
Answer: The MIC90 was over 30 µM.

Question: With `CCOC(=O)C(=O)N(O)C(C)c1ccccc1` (stereo not drawn) as the molecule, how does the Ki [1] read?
Answer: The Ki was 152 nM.

Question: Which Ki [1] does the source give for `CCOC(=O)C(=O)N(C1CCCCC1)C1CCCCC1` here?
Answer: Its Ki is over 20000 nM.

Question: For `CCCCCCCCCCCCOC(=O)C(=O)N(O)C1CCCC1`, which MIC90 [2] is on record?
Answer: Its MIC90 is 2.97 µM (≈ 1.01 µg/mL).

Question: What about the Selectivity ratio [3] of the same molecule?
Answer: Its Selectivity ratio is 3.

Question: And the MIC90 [4]?
Answer: Its MIC90 is 4.99 µM (≈ 1.7 µg/mL).

Question: And the Selectivity ratio [5]?
Answer: Its Selectivity ratio is 6.

Question: What about the MIC90 [6] of the same molecule?
Answer: The MIC90 was 14.1 µM.

Question: What about the MIC90 [7] of the same molecule?
Answer: Its MIC90 is 17.2 µM.

Question: With `CC(C)NC(=O)C(=O)O` as the molecule, how does the Ki [1] read?
Answer: Its Ki is over 20000 nM.

Question: With `CC(C)N(O)C(=O)C(=O)O` as the molecule, how does the Ki [10] read?
Answer: The Ki was 160 nM.

Question: And the Ki [11]?
Answer: Its Ki is 97.7 nM.

Question: What about the Ki [12] of the same molecule?
Answer: The Ki was 0.09 nM.

Question: With `CCOC(=O)C(=O)NCc1ccccc1` as the molecule, how does the Ki [1] read?
Answer: The Ki was over 20000 nM.

Question: With `CCCCCCCCCCCCCCCCCCOC(=O)C(=O)N(O)C1CCCC1` as the molecule, how does the MIC90 [4] read?
Answer: The MIC90 was over 30 µM.

Question: For `CC(C)CNC(=O)C(=O)O`, which Ki [1] is on record?
Answer: The Ki was over 20000 nM.

Question: With `CCOC(=O)C(=O)N(O)C1CCN(C(=O)OC(C)(C)C)CC1` as the molecule, how does the Ki [1] read?
Answer: The Ki was over 20000 nM.

Question: With `CCOC(=O)C(=O)N(O)C(C)CC(C)C` (stereo not drawn) as the molecule, how does the Ki [1] read?
Answer: The Ki was 2660 nM.

Question: Which results are given for `CCCCCCCCCCOC(=O)C(=O)N(O)C1CCCC1`?
Answer: MIC90 [2]: 2.45 µM (≈ 0.768 µg/mL); Activity (RAW264.7): Non-Toxic; Selectivity ratio [3]: 3; Activity (SW-620): Non-Toxic; MIC90 [4]: 3.01 µM (≈ 0.943 µg/mL); Selectivity ratio [5]: 6; MIC90 [6]: 15.3 µM; Activity (HEK293): Non-Toxic; MIC90 [7]: 15.2 µM

Question: For `O=C(O)C(=O)N(O)C1CCCCC1`, which Ki [9] is on record?
Answer: The Ki was 8.5 nM.

Question: What about the Ratio IC50 [13] of the same molecule?
Answer: The Ratio IC50 was 25.

Question: What about the Ki [1] of the same molecule?
Answer: Its Ki is 39.6 nM.

Question: Which Ki [9] does the source give for `CC(c1ccccc1)N(O)C(=O)C(=O)O` (stereo not drawn) here?
Answer: The Ki was 193 nM.

Question: What about the Ratio IC50 [13] of the same molecule?
Answer: The Ratio IC50 was 2.

Question: What about the Ki [1] of the same molecule?
Answer: The Ki was 97.7 nM.

Question: Which Ki [1] does the source give for `CCN(CC)C(=O)C(=O)O` here?
Answer: The Ki was over 20000 nM.

— ChEMBL document CHEMBL4732165, “Analogues of the Herbicide, N-Hydroxy-N-isopropyloxamate, Inhibit Mycobacterium tuberculosis Ketol-Acid Reductoisomerase and Their Prodrugs Are Promising Anti-TB Drug Leads” (J Med Chem, 2021)
